ChEMBL document CHEMBL3232966, “A new potential approach to block HIV-1 replication via protein-protein interaction and strand-transfer inhibition” (Bioorg Med Chem, 2014)
Calls of active or inactive are those of the source. No cut-off for these calls is given here.

Assays:
[1] = Inhibition of His-6-tagged HIV-1 integrase-recombinant flag-tagged LEDGF/p75 (unknown origin) interaction after 1hr by AlphaScreen assay
Procedure, shortened: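 AlphaScreen. Ni-chelate acceptor and anti-flag donor beads were added (20 µg/ml each final), then incubated 1 h at 30 °C in low light. Acceptor-bead light emission was read.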

[2] = Inhibition of His-6-tagged HIV-1 integrase-recombinant flag-tagged LEDGF/p75 (unknown origin) interaction at 100 uM after 1hr by AlphaScreen assay
[3] = Cytotoxicity against human MT4 cells assessed as cell viability by MTT assay; type: cell-based
Procedure, shortened: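 Uninfected MT-4 lymphocytes exposed to fivefold serial compound dilutions, run in parallel with the antiviral test. Viability read by MTT reduction to formazan by mitochondrial dehydrogenase, measured spectrophotometrically. CC50 = concentration lowering MT-4 viability by 50%.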

[4] = system: Human immunodeficiency virus 1; assay: Antiviral activity against HIV-1 3B infected in MT4 cells assessed as inhibition of virus-induced cytopathic effect by MTT assay; type: functional, organism-based; details: Human immunodeficiency virus 1, 3B
Procedure, shortened: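 MT-4 lymphocytes infected with 100–300 CCID50 of HIV(IIIB) stock (CCID50 titrated on MT-4 cells), with fivefold serial compound dilutions. Protection against virus-induced cytopathic effect read by MTT reduction to formazan, measured spectrophotometrically. EC50 = concentration giving 50% protection against CPE.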

[5] = molecular target: Human immunodeficiency virus type 1 integrase (Human immunodeficiency virus 1, UniProt Q7ZJM1); assay: Inhibition of HIV-1 integrase strand transfer activity using 3'-end biotin labelled oligonucleotide/5'-end digoxigenin labelled oligonucleotide as substrate after 1 hr by ELISA
Procedure, shortened: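 ELISA strand-transfer assay. Integrase (diluted in 750 mM NaCl, 10 mM Tris pH 7.6, 10% glycerol, 1 mM β-mercaptoethanol; 1.6 µM) was mixed with annealed oligonucleotides (7 nM): a 3'-biotin strand plus a 5'-digoxigenin strand lacking 3'-terminal GT. Buffer contained MgCl2, DTT, HEPES pH 7.5, 5% PEG and 15% DMSO. Incubation 1 h at 37 °C, NaOH denaturation, detection on avidin-coated plates.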

[6] = Selectivity index, ratio of CC50 for human MT4 cells to EC50 for HIV-1 3B; type: toxicity, cell-based; details: read-out: Ratio CC50/EC50
Procedure, shortened: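 Ratio CC50/EC50. CC50 comes from the MTT viability assay on uninfected MT-4 cells. EC50 comes from the MTT protection assay on MT-4 cells infected with HIV(IIIB).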

Sequence of Human immunodeficiency virus type 1 integrase (Q7ZJM1 whole entry): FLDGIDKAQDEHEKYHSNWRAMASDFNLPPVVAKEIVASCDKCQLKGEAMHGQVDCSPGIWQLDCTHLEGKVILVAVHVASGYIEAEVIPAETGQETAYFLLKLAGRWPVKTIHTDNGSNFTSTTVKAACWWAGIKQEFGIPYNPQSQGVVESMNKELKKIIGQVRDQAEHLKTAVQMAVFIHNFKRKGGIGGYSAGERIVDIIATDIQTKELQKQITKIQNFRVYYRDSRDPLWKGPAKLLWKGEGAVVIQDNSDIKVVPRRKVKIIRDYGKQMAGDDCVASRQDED

| Compound | IC50 [1] [µM] | inhibition [2] | CC50 [3] [µM] | EC50 [4] [µM] | IC50 [5] [µM] | selectivity ratio [6] |
| --- | --- | --- | --- | --- | --- | --- |
| CC(C)(C)c1ccc(Cn2cc(C(=O)/C=C(\O)C(=O)O)c3cc(Cl)ccc32)cc1 | 10 | 88% | – | – | – | – |
| CC(C)(C)c1ccc(Cn2cc(C(=O)C3=C(O)C(=O)OC3)c3cc(F)ccc32)cc1 | 36.2 | 96% | – | – | – | – |
| COc1ccc2c(c1)c(C(=O)/C=C(\O)C(=O)O)cn2Cc1c(C)cc(C)cc1C | 33.1 | 72% | 23.5 | 3.23 | 0.42 | 8 |
| COc1ccc2c(c1)c(C(=O)/C=C(\O)C(=O)O)cn2Cc1ccc(C(F)(F)F)cc1 | – | 40% | – | – | – | – |
| COc1ccc2c(c1)c(C(=O)C1=C(O)C(=O)OC1)cn2Cc1c(C)cc(C)cc1C | 33.2 | 82% | – | – | – | – |
| O=C(O)/C(O)=C/C(=O)c1cn(Cc2ccc(C(F)(F)F)cc2C(F)(F)F)c2ccc(F)cc12 | – | inactive | – | – | – | – |
| O=C1OCC(C(=O)c2cn(Cc3ccc(C(F)(F)F)cc3)c3ccc(F)cc23)=C1O | 12.2 | 65% | – | – | – | – |
| O=C1OCC(C(=O)c2cn(Cc3ccc(-c4ccccc4)cc3)c3ccc(F)cc23)=C1O | 15.8 | 89% | – | – | – | – |
| COc1ccc2c(c1)c(C(=O)C1=C(O)C(=O)OC1)cn2Cc1ccc(C(F)(F)F)cc1C(F)(F)F | 39.5 | 61% | – | – | – | – |
| COc1ccc2c(c1)c(C(=O)C1=C(O)C(=O)OC1)cn2Cc1cc(C)cc(C)c1 | – | 66% | – | – | – | – |
| O=C(O)/C(O)=C/C(=O)c1cn(Cc2ccc(-c3ccccc3)cc2)c2ccc(F)cc12 | 8.1 | 72% | – | – | – | – |
| COc1cccc2c1c(C(=O)/C=C(\O)C(=O)O)cn2Cc1ccc(F)cc1 | 36.2 | – | – | – | – | 70 |
| Cc1cc(C)c(Cn2cc(C(=O)C3=C(O)C(=O)OC3)c3cc(Cl)ccc32)c(C)c1 | 23.6 | 85% | 40.5 | 19.8 | – | 2 |
| Cc1cc(C)cc(Cn2cc(C(=O)/C=C(\O)C(=O)O)c3cc(Cl)ccc32)c1 | – | inactive | > 125 | 56.1 | – | > 2 |
| COc1ccc2c(c1)c(C(=O)/C=C(\O)C(=O)O)cn2Cc1ccc(-c2ccccc2)cc1 | > 100 | 59% | – | – | – | – |
| O=C1OCC(C(=O)c2cn(Cc3ccc(C(F)(F)F)cc3)c3ccc(Cl)cc23)=C1O | 12.3 | 92% | – | – | – | – |
| COc1ccc2c(c1)c(C(=O)C1=C(O)C(=O)OC1)cn2Cc1ccc(C(F)(F)F)cc1 | 52.2 | 65% | – | – | – | – |
| O=C1OCC(C(=O)c2cn(Cc3ccc(C(F)(F)F)cc3C(F)(F)F)c3ccc(F)cc23)=C1O | – | 37% | – | – | – | – |
| O=C1OCC(C(=O)c2cn(Cc3ccc(-c4ccccc4)cc3)c3ccc(Cl)cc23)=C1O | 21.8 | 80% | – | – | – | – |

| Compound | IC50 [1] [µM] | inhibition [2] | CC50 [3] [µM] | EC50 [4] [µM] | IC50 [5] [µM] | selectivity ratio [6] |
| --- | --- | --- | --- | --- | --- | --- |
| Cc1cc(C)cc(Cn2cc(C(=O)C3=C(O)C(=O)OC3)c3cc(Cl)ccc32)c1 | 23.1 | 96% | 53.5 | 16.9 | – | 3 |
| O=C(O)/C(O)=C/C(=O)c1cn(Cc2ccc(C(F)(F)F)cc2)c2ccc(Cl)cc12 | 32.9 | 80% | 23 | 5.09 | 0.26 | 5 |
| O=C(O)/C(O)=C/C(=O)c1cn(Cc2ccc(-c3ccccc3)cc2)c2ccc(Cl)cc12 | – | 31% | – | – | – | – |
| Cc1cc(C)cc(Cn2cc(C(=O)C3=C(O)C(=O)OC3)c3cc(F)ccc32)c1 | 20.3 | 73% | – | – | – | – |
| COc1ccc2c(c1)c(C(=O)/C=C(\O)C(=O)O)cn2Cc1ccc(C(F)(F)F)cc1C(F)(F)F | – | 33% | – | – | – | – |
| COc1ccc2c(c1)c(C(=O)/C=C(\O)C(=O)O)cn2Cc1cc(C)cc(C)c1 | 53.9 | 89% | 51 | 2.24 | 1.09 | 23 |
| CC(C)(C)c1ccc(Cn2cc(C(=O)/C=C(\O)C(=O)O)c3cc(F)ccc32)cc1 | – | 33% | – | – | – | – |
| CC(C)(C)c1ccc(Cn2cc(C(=O)C3=C(O)C(=O)OC3)c3cc(Cl)ccc32)cc1 | 52.5 | 83% | 53 | 23.4 | – | 2 |
| O=C(O)/C(O)=C/C(=O)c1cn(Cc2ccc(C(F)(F)F)cc2C(F)(F)F)c2ccc(Cl)cc12 | 3.8 | 80% | – | – | – | – |
| Cc1cc(C)cc(Cn2cc(C(=O)/C=C(\O)C(=O)O)c3cc(F)ccc32)c1 | – | 26% | – | – | – | – |
| O=C(O)/C(O)=C/C(=O)c1cn(Cc2ccc(C(F)(F)F)cc2)c2ccc(F)cc12 | 17.8 | 77% | 15 | 7.83 | 1.55 | 2 |
| Cc1cc(C)cc(Cn2cc(C(=O)/C=C(\O)C(=O)O)c3c(O)cccc32)c1 | 3.5 | – | 44 | 4.63 | – | 10 |
| COc1ccc2c(c1)c(C(=O)/C=C(\O)C(=O)O)cn2Cc1ccc(C(C)(C)C)cc1 | 91.7 | 65% | – | – | – | – |
| O=C1OCC(C(=O)c2cn(Cc3ccc(C(F)(F)F)cc3C(F)(F)F)c3ccc(Cl)cc23)=C1O | 21.5 | 86% | – | – | – | – |
| COc1ccc2c(c1)c(C(=O)C1=C(O)C(=O)OC1)cn2Cc1ccc(C(C)(C)C)cc1 | 17.1 | 93% | – | – | – | – |
| COc1ccc2c(c1)c(C(=O)C1=C(O)C(=O)OC1)cn2Cc1ccc(-c2ccccc2)cc1 | – | 51% | – | – | – | – |
| Cc1cc(C)c(Cn2cc(C(=O)/C=C(\O)C(=O)O)c3cc(F)ccc32)c(C)c1 | 15.2 | 71% | 104 | 5.14 | 2.51 | 21 |
| Cc1cc(C)c(Cn2cc(C(=O)/C=C(\O)C(=O)O)c3cc(Cl)ccc32)c(C)c1 | > 100 | 59% | – | – | – | – |
| Cc1cc(C)c(Cn2cc(C(=O)C3=C(O)C(=O)OC3)c3cc(F)ccc32)c(C)c1 | 5.6 | 81% | 107 | 49 | – | 2 |
